Measurements reported in ChEMBL document CHEMBL1137561 (J Med Chem, 2007).

Experiments:
[1] = Inhibition of HIV1 reverse transcriptase Y1811 mutant; design: species or system Human immunodeficiency virus 1
Procedure, shortened: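 Recombinant HIV-1 RT Y181I mutant, purified to >95%, 10 min preincubation with inhibitor. Radioactive nucleotide incorporation into poly(rA)/oligo(dT) 10:1 was followed at varied nucleotide substrate levels, sampling every 2 min for initial velocities. Inhibitor spanned 0.2–5 Ki. Ki came from Lineweaver-Burk and Dixon plots. Means ± SD of at least three experiments.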

[2] = target: Human immunodeficiency virus type 1 reverse transcriptase (Human immunodeficiency virus 1, UniProt Q72547, Y188L); assay: Inhibition of HIV1 reverse transcriptase Y188L mutant
[3] = target: Human immunodeficiency virus type 1 reverse transcriptase (Human immunodeficiency virus 1, UniProt Q72547, V179D); assay: Inhibition of HIV1 reverse transcriptase V179D mutant
[4] = tested on: Human immunodeficiency virus 1; assay: Antiviral activity against HIV1 NL43 in MT4 cells assessed as inhibition of viral induced cytopathic effect after 5 days by MTT method; settings: Human immunodeficiency virus 1, NL43, MT4, 120 h
[5] = target: Human immunodeficiency virus type 1 reverse transcriptase (Human immunodeficiency virus 1, UniProt Q72547, L100I); assay: Inhibition of HIV1 reverse transcriptase L100I mutant
[6] = Selectivity index, ratio of CC50 for MT4 cells to EC50 for HIV1 NL43 infected MT4 cells; type: functional
[7] = target: Human immunodeficiency virus type 1 reverse transcriptase (Human immunodeficiency virus 1, UniProt Q72547); assay: Inhibition of wild type HIV1 3B reverse transcriptase
[8] = target: Human immunodeficiency virus type 1 reverse transcriptase (Human immunodeficiency virus 1, UniProt Q72547, V106A); assay: Inhibition of HIV1 reverse transcriptase V106A mutant
[9] = target: Human immunodeficiency virus type 1 reverse transcriptase (Human immunodeficiency virus 1, UniProt Q72547, K103N); assay: Inhibition of HIV1 reverse transcriptase K103N mutant
[10] = Cytotoxicity against MT4 cells after 4 days by MTT method; type: cell-based; settings: human
Procedure, shortened: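 Mock-infected (noninfected) MT-4 cells, run in parallel with the antiviral test. Viable cells read by the MTT tetrazolium colorimetric method. […] Means ± SD from at least two experiments. The top concentration was limited where compounds precipitated in the culture medium.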

[11] = tested on: Human immunodeficiency virus 1; assay: Antiviral activity against HIV1 with reverse transcriptase Y181C mutation in MT4 cells assessed as inhibition of viral induced cytopathic effect by MTT method; type: functional, organism-based; settings: Human immunodeficiency virus 1, MT4
Procedure, shortened: (§1)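 MT-4 cells infected with the HIV-1 NNRTI-resistant mutant strain. Viable cells scored at day 5 post-infection by the MTT tetrazolium colorimetric method. […] Values are means ± SD from at least two experiments.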

[12] = tested on: Human immunodeficiency virus 1; assay: Antiviral activity against HIV1 with reverse transcriptase Y188L mutation in MT4 cells assessed as inhibition of viral induced cytopathic effect by MTT method; type: functional, organism-based; settings: Human immunodeficiency virus 1, MT4
Procedure, shortened: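 MT-4 cells infected with the HIV-1 NNRTI-resistant mutant strain. Viable cells scored at day 5 post-infection by the MTT tetrazolium colorimetric method. Values are means ± SD from at least two experiments.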

[13] = tested on: Human immunodeficiency virus 1; assay: Antiviral activity against HIV1 with reverse transcriptase K103N mutation in MT4 cells assessed as inhibition of viral induced cytopathic effect by MTT method; type: functional, organism-based; settings: Human immunodeficiency virus 1, MT4; procedure, shortened: as §1
[14] = tested on: Human immunodeficiency virus 1; assay: Antiviral activity against HIV1 with reverse transcriptase IRLL98 mutation in MT4 cells assessed as inhibition of viral induced cytopathic effect by MTT method; type: functional, organism-based; settings: Human immunodeficiency virus 1, MT4
[15] = Resistance index, Ratio of EC50 for drug-resistant HIV1 with RT Y181C mutation in MT4 cells to EC50 for HIV1 NL43 in MT4 cells
[16] = Resistance index, Ratio of EC50 for drug-resistant HIV1 with RT IRLL98 mutation in MT4 cells to EC50 for HIV1 NL43 in MT4 cells
[17] = Resistance index, Ratio of EC50 for drug-resistant HIV1 with RT K103N mutation in MT4 cells to EC50 for HIV1 NL43 in MT4 cells
[18] = Resistance index, Ratio of EC50 for drug-resistant HIV1 with RT Y188L mutation in MT4 cells to EC50 for HIV1 NL43 in MT4 cells

Row | SMILES | Ki [1] [µM] | Ki [2] [µM] | Ki [3] [µM] | EC50 [4] [µM] | Ki [5] [µM] | Ratio CC50/EC50 [6] | Ki [7] [µM] | Ki [8] [µM] | Ki [9] [µM] | CC50 at 96 h [10] [µM] | EC50 [11] [µM] | EC50 [12] [µM] | EC50 [13] [µM] | EC50 [14] [µM] | Ratio EC50 [15] | Ratio EC50 [16] | Ratio EC50 [17] | Fold change [17] | Fold change [15] | Ratio EC50 [18]
1 | Cc1c(Cc2c(F)cccc2F)nc(N2CCN(c3ccccn3)CC2)[nH]c1=O | > 20 | 0.49 | 0.01 | 0.012 | > 20 | >5250 | 0.05 | 0.01 | > 20 | > 63 |  |  |  |  |  |  |  |  |  | 
2 | Cc1c(Cc2c(F)cccc2F)nc(N2CCCCCC2)[nH]c1=O |  |  |  | 0.05 |  | >1500 |  | 0.5 |  | > 75 | 0.57 | > 10 | > 10 | 1.7 | 11 | 34 |  |  |  | 
3 | O=c1cc(Cc2c(F)cccc2F)nc(N2CCOCC2)[nH]1 | > 20 | > 20 |  | 0.211 | 15 | >384 | 0.7 | 2.9 | > 20 | > 81 | > 10 | > 10 | > 10 | > 10 |  |  |  |  |  | 
4 | CN1CCN(c2nc(Cc3c(F)cccc3F)cc(=O)[nH]2)CC1 | > 20 | > 20 | > 40 | 6.09 | > 20 | >13 | 11.2 | > 40 | > 20 | > 78 |  |  |  |  |  |  |  |  |  | 
5 | Cc1c(C(C)c2c(F)cccc2F)nc(N2CCCC2)[nH]c1=O (stereo not drawn) |  |  |  | 0.002 |  | >39000 |  |  |  | > 78 | 0.071 | > 10 | 0.155 | 0.2 | 35 | 100 | 77 |  |  | 
6 | CCCN(C)c1nc(C(C)c2c(F)cccc2F)cc(=O)[nH]1 (stereo not drawn) |  |  |  | 0.0006 |  | >135000 |  |  |  | > 81 | 0.05 | > 10 | 0.08 | 0.15 |  | 250 |  | 133 | 83 | 
7 | CCC(c1cc(=O)[nH]c(N(C)C)n1)c1c(F)cccc1F (stereo not drawn) | > 20 | 5 | 0.03 | 0.002 | 3.3 | 36500 | 0.1 | 0.14 | 10 | 73 | 0.43 | > 10 | 0.18 | 1.6 | 215 | 800 | 90 |  |  | 
8 | Cc1c(Cc2c(F)cccc2F)nc(N2CCSCC2)[nH]c1=O | > 20 | > 20 | 40 | 0.004 | 5 | >18500 | 0.15 | 0.09 | > 20 | > 74 | > 10 | > 10 | > 10 | > 10 |  |  |  |  |  | 
9 | COc1ccccc1N1CCN(c2nc(Cc3c(F)cccc3F)c(C)c(=O)[nH]2)CC1 | > 20 | 25.7 | 5 | 0.218 | 10 | 170 | 0.25 | 0.5 | > 20 | 37 |  |  |  |  |  |  |  |  |  | 
10 | Cc1c(Cc2c(F)cccc2F)nc(N2CCOCC2)[nH]c1=O | > 20 | > 20 | 8.3 | 0.026 | 0.9 | >3000 | 0.05 | 0.4 | > 20 | > 78 | > 10 | > 10 | > 10 | > 10 |  |  |  |  |  | 
11 | Cc1c(Cc2c(F)cccc2F)nc(N2CCN(C)CC2)[nH]c1=O |  |  | > 40 | 0.598 |  | >125 | 2 | 0.9 |  | > 75 |  |  |  |  |  |  |  |  |  | 
12 | Cc1c(Cc2c(F)cccc2F)nc(N2CCCCC2)[nH]c1=O |  |  |  | 0.003 |  | >26000 |  |  |  | > 78 | 0.14 | 10 | > 10 | 0.82 | 47 | 273 |  |  |  | 3333
13 | Cc1ccnc2c1NC(=O)c1cccnc1N2C1CC1 [NEVIRAPINE] | 35 |  |  | 0.08 |  |  |  |  |  | > 7 | 0.87 |  | 1.8 | 9.9 |  |  |  |  |  | 
14 | Cc1c(Cc2c(F)cccc2F)nc(N(C)C)[nH]c1=O | > 20 | 11 | 1.6 | 0.005 | 10 | >17800 | 0.1 | 0.7 | 9 | > 89 | 1.82 | > 10 | 2.4 | 0.5 | 364 | 100 | 480 |  |  | 
15 | CC(c1cc(=O)[nH]c(N(C)C)n1)c1c(F)cccc1F (stereo not drawn) |  |  |  | 0.001 |  | 89000 |  | 0.5 |  | 89 | 0.26 | > 10 | 0.12 | 0.67 | 260 | 670 | 120 |  |  | 
